The source of these data is ChEMBL document CHEMBL3593156, “Bioactive Sesquiterpenes and Lignans from the Fruits of Xanthium sibiricum” (J Nat Prod, 2015).

pIC50: −log10 of the molar value.

A short description of series [1]: Antiinflammatory activity in C57BL6/J mouse BV2 cells assessed as inhibition of LPS-induced nitric oxide production after 24 hrs by Griess assay. Type of series: functional, cell-based. As to conditions: BV-2, 24 h. In a few lines:
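Mouse (C57BL6/J) macrophages grown 24 h at 37 °C in RPMI1640, then given 1 μg/mL LPS plus test compounds for a further 24 h at 37 °C. Blank, LPS-only and dexamethasone (10−6 M) wells served as controls. Nitrite in supernatant was read with Griess reagent at 570 nm against a sodium nitrite standard.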
(Nitrite, measured by Griess reagent, commonly stands in for NO production.)

Series [2] concerns Mus musculus. The series is described as follows: Antiinflammatory activity in ICR mouse assessed as inhibition of croton oil-induced ear edema at 50 mg/ml administered 1 hr prior to croton oil challenge measured after 4 hrs relative to control. The series is classed as functional. In a few lines:
(§1)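 Male ICR mice (18−20 g, n = 10 per group) received 0.4 mg croton oil in […] acetone on the left ear. Treatment was applied 1 h before the croton oil, and the animals were killed 4 h after it. Edema was taken as the weight difference between 8 mm punches of the treated and untreated ears, expressed as % reduction versus control mice.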

Series [3] deals with Coxsackievirus B3. The series is described as follows: Antiviral activity against Coxsackievirus B3 infected in African green monkey Vero cells assessed as inhibition of virus-induced cytopathic effect. Type of series: functional, organism-based. As to conditions: Enterovirus B. A digest of the protocol:
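Vero cells (2.5 × 10^4/well) were plated for 24 h, infected 2 h with 100 TCID50 Coxsackievirus B3 (Nancy), then given compounds at various concentrations until control CPE reached 4+. Run in triplicate, at least three times. IC50 is the concentration inhibiting 50% of CPE (Reed and Muench). SI = TC50/IC50.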
Background: Cytopathic effects are the visible damage that an infection or toxin causes in cultured cells.

Series [4] can be described thus: Cytotoxicity against African green monkey Vero cells assessed as growth inhibition by CPE assay. Conditions: chlorocebus sabaeus, read-out: TC50 (the source's name). Type of series: cell-based. In a few lines:
(§2)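 Vero or MDCK cells (2.5 × 10^4/well) were seeded and incubated overnight. Medium was then replaced with compounds at various concentrations in triplicate. After a 2-day incubation, cytotoxicity was scored by CPE. TC50 is the concentration inhibiting 50% of cell growth versus controls (Reed and Muench). Values are means of three independent determinations.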

Series [5] can be described thus: Selectivity index, ratio of TC50 for African green monkey Vero cells to IC50 for Coxsackievirus B3-induced cytopathic effect in African green monkey Vero cells. Conditions: read-out: Selectivity Index. The series is classed as toxicity, cell-based. In a few lines:
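Vero cells (2.5 × 10^4 cells/well). TC50: cells incubated overnight, compounds applied in triplicate for 2 days, CPE read, 50% growth inhibition versus controls by Reed and Muench. IC50: cells infected 2 h with 100 TCID50 CVB3 (Nancy), compounds added until control CPE 4+, 50% CPE inhibition by Reed and Muench. SI = TC50/IC50.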

Series [6] is described as follows: Cytotoxicity against MDCK cells assessed as growth inhibition by CPE assay. The series is classed as cell-based, Canis lupus familiaris. As to conditions: dog, read-out: TC50 (the source's name). In a few lines:
as §2

A short description of series [7]: Antiviral activity against Influenza A virus (A/FM/1/47(H1N1)) infected in MDCK cells assessed as inhibition of virus-induced cytopathic effect. Type of series: functional, cell-based, Influenza A virus (A/Fort Monmouth/1/1947(H1N1)). A digest of the protocol: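 MDCK cells (2.5 × 10^4 cells/well) plated 24 h, PBS-washed, infected 2 h with 100 TCID50 influenza A/FM/1/47 (H1N1); compounds at various concentrations added, incubation until control CPE reached 4+. Triplicate, at least three separate runs; IC50 = minimal concentration inhibiting 50% CPE, Reed and Muench method.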

Series [8] in a line: Selectivity index, ratio of TC50 for MDCK cells to IC50 for Influenza A virus (A/FM/1/47(H1N1))-induced cytopathic effect in MDCK cells. The series is classed as toxicity, cell-based. Conditions: dog, read-out: Selectivity Index. A digest of the protocol:
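MDCK cells (2.5 × 10^4 cells/well). TC50: cells incubated overnight, compounds applied in triplicate for 2 days, CPE read, 50% growth inhibition versus controls by Reed and Muench. IC50: PBS-washed cells infected 2 h with 100 TCID50 influenza A/FM/1/47 (H1N1), compounds added until control CPE 4+, 50% CPE inhibition by Reed and Muench. SI = TC50/IC50.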

For series [9], the system named is Mus musculus. The series is described as follows: Antiinflammatory activity in ICR mouse assessed as inhibition of croton oil-induced ear edema at 1 mg/ml administered 1 hr prior to croton oil challenge measured after 4 hrs relative to control. The series is classed as functional. A digest of the protocol:
as §1

Turning to `C=C1C(=O)O[C@@H]2C=C(CCC(C)=O)[C@@H](C)CC[C@@H]12`, the negative logarithm of the IC50 (pIC50) (as a rule, the IC50 on a negative log10 scale, so that one unit is a factor of ten) in series [1] is 5.07; in series [3] it was 5.19; in series [7], 5.07. In series [2], the “inhibition (INH)” value is less than 20%. The results for the CC50 in [4] and in series [6] were 19.2 µM and 19.3 µM, respectively. Moreover, the selectivity ratio in series [5] amounted to 3; in series [8], 2.2.
For `CC(=C/C(=O)O)/C=C/[C@]1(O)[C@@]2(C)CO[C@]1(C)CC(=O)C2`, the pIC50 in [1] was less than 5.00; in series [3], less than 4.46; in series [7] it was less than 4.46.
Take `CCOC(=O)c1ccc(O)c(O)c1`: the values for the pIC50 in series [1], in [3] and in series [7] were less than 5.00, 4.95 and less than 4.46, respectively. Moreover, the CC50 in series [4] turned out to be 23.1 µM. Besides, in series [5], the selectivity ratio came out at 2.1.
As for `NC(=O)c1ncn([C@@H]2O[C@H](CO)[C@@H](O)[C@H]2O)n1` [RIBAVIRIN], the pIC50 in series [3] is 2.92. In addition, the selectivity ratio in [5] came to 6.8.
With `CC1=C2C[C@H]3[C@@]4(CO4)[C@H](O)C=C[C@]3(C)C[C@@H]2OC1=O`, the pIC50 in series [1] is less than 5.00; in series [3], 4.72; in series [7], 4.48. Also, the CC50 is 69.3 µM in series [4] and 100 µM in series [6]. Moreover, the selectivity ratio in series [5] was 3.6; in series [8], 3.
`C=C1CC=C[C@]2(C)C[C@]3(O)OC(=O)C(C)C3=C[C@@H]12` (stereo not given in full) [HYDROXYLINDESTENOLIDE]: the figures for the pIC50 in series [1], in [3] and in [7] were 5.41, less than 4.46 and less than 4.46, respectively. For the same compound, the “inhibition (INH)” value in series [2] amounted to 37.7%.
Turning to `C=C1C(=O)O[C@H]2C[C@H](C)C(C=O)=CC[C@H]12`, the pIC50 in [1] is 5.52; in series [3], 4.72; in series [7], 5.19. Also, in [2], the “inhibition (INH)” value is recorded as less than 20%. Moreover, the figures for the CC50 in [4] and in [6] were 69.3 µM and 48.1 µM, respectively. In addition, the figures for the selectivity ratio in series [5] and in series [8] were 3.6 and 7.5, respectively.
With `COc1cc([C@@H]2Oc3c(OC)cc(C(=O)[C@H](O)CO)cc3[C@H]2CO)ccc1O`, the results for the pIC50 in series [1], in series [3] and in [7] were less than 5.00, less than 4.46 and less than 4.46, respectively.
For the compound `C=C1[C@H]2C[C@H]2[C@]2(C)CC(=O)C3=C(C)C(=O)O[C@@H]3[C@@H]12`, the pIC50 in series [1] is less than 5.00; in series [3], less than 4.46; in [7] it was less than 4.46.
For the compound `C[C@H]1C[C@@H]2OC(=O)[C@H](C)[C@H]2CC=C1C=O`, the pIC50 in series [1] was less than 5.00; in series [3], less than 4.46; in [7], less than 4.46.
With `C=C1[C@@H]2C[C@@H]2[C@@]2(C)C=C3OC(=O)C(C)=C3[C@@H](O)[C@H]12`, the results for the pIC50 in series [1], in series [3] and in [7] were less than 5.00, less than 4.46 and less than 4.46, respectively.
As to `CC(=O)/C=C/C1=CC[C@H]2[C@H](C[C@@H]1C)OC(=O)[C@@H]2C`, the pIC50 was 5.43 in series [1], less than 4.46 in [3] and less than 4.46 in series [7]. In addition, the “inhibition (INH)” value in [2] was less than 20%.
For `COc1cc(C(O)C(CO)Oc2ccc(C(=O)O)cc2OC)ccc1O` (stereo not given), the results for the pIC50 in [1], in series [3] and in series [7] were less than 5.00, less than 4.46 and 5.08, respectively. Further, the CC50 in series [6] was determined as 100 µM. Moreover, in series [8], the selectivity ratio is 11.9.
Turning to `C[C@H]1C[C@@H]2OC(=O)[C@H](C)[C@H]2CC=C1C(=O)O`, the results for the pIC50 in series [1], in series [3] and in [7] were less than 5.00, less than 4.46 and less than 4.46, respectively.
As for `CC(=O)CCC1=CC[C@H]2[C@H](C[C@@H]1C)OC(=O)[C@@H]2C`, the pIC50 in series [1] is less than 5.00; in series [3] it was 5.19; in [7] it was less than 4.46. Also, the “inhibition (INH)” value in series [2] is less than 20%. In addition, the CC50 in [4] was 77.6 µM. Moreover, in series [5], the selectivity ratio came to 12.1.
On to `CC(O)CCC1=CC[C@H]2[C@@H](C[C@@H]1C)OC(=O)[C@@H]2C` (stereo not given in full), for which the pIC50 is 5.24 in series [1], less than 4.46 in series [3] and less than 4.46 in series [7].
Turning to `COc1cc([C@H]2Oc3c(OC)cc(C(=O)[C@@H](O)CO)cc3[C@@H]2CO)ccc1O`, the values for the pIC50 in [1], in series [3] and in series [7] were less than 5.00, less than 4.46 and less than 4.46, respectively.
Turning to `C[C@H]1C[C@@H]2OC(=O)[C@H](C)[C@H]2C=CC1=O`, the pIC50 is less than 5.00 in series [1], less than 4.46 in series [3] and less than 4.46 in series [7].
In the case of `C[C@@H]1C[C@H]2[C@@H]3CCC4=CC(=O)C=C[C@]4(C)[C@@]3(F)[C@@H](O)C[C@]2(C)[C@@]1(O)C(=O)CO` [DEXAMETHASONE], the pIC50 in series [1] was 7.60. For the same compound, the “inhibition (INH)” value in series [9] was 70.5%.
As to `CC(=C/C(=O)O)/C=C/[C@]1(O)[C@@]2(C)CO[C@]1(C)C[C@@H](O)C2`, the values for the pIC50 in series [1], in series [3] and in [7] were less than 5.00, less than 4.46 and less than 4.46, respectively.
With `Cc1cc(CCCOc2c(C)cc(-c3noc(C(F)(F)F)n3)cc2C)on1` [PLECONARIL], the pIC50 in series [3] was 8.60. For the same compound, the CC50 in series [4] was found to be 40.5 µM. Also, the selectivity ratio in [5] was found to be 16200.
Consider `CCOC(=O)/C=C/c1ccc(O)c(O)c1` [ETHYL CAFFEATE], for which the pIC50 in [1] is 5.60; in [3], less than 4.46; in [7], 5.43. Further, the CC50 in [6] was determined as 19.3 µM. The selectivity ratio in [8] came out at 5.2.
Regarding `C[C@@H]1C(=O)O[C@H]2C[C@H](C)C(C(=O)O)=CC[C@@H]21`, the pIC50 in [1] is less than 5.00; in series [3], less than 4.46; in [7], less than 4.46.
Regarding `COC(=O)CC1=CC[C@H]2[C@H](C[C@@H]1C)OC(=O)[C@H]2C`, the negative-log IC50 (pIC50) in [1] was less than 5.00; in [3], less than 4.46; in series [7], less than 4.46.
Turning to `CC(=O)/C=C/C1=CC[C@H]2[C@H](C[C@@H]1C)OC(=O)[C@H]2C`, the pIC50 in [1] is less than 5.00; in series [3], less than 4.46; in series [7], less than 4.46.
`C=C1C(=O)O[C@H]2C[C@H](C)C(CCC(C)=O)=CC[C@H]12`: the pIC50 in series [1] is 5.25; in [3] it was less than 4.46; in series [7], less than 4.46. In series [2], the “inhibition (INH)” value is recorded as 46.9%.
`CCOC(=O)C1=C[C@@H](OC(CC)CC)[C@H](NC(C)=O)[C@@H](N)C1` [OSELTAMIVIR]: the CC50 in series [6] was 3120 µM. Also, the pIC50 in [7] is 5.57. Moreover, the selectivity ratio in [8] was 1140.
